According to article PMC2223364 (The Journal of General Physiology, 1999):
Values joined by “and” are separate entries in the source; they are usually repeats but may differ in a detail not shown here. Equal values may be shown once. Read-outs that look alike come from different tables or passages of the source. Ends that are not written are not given here.

What was measured:
[1] = test system: maxi-KCa channel (external TEA site); assay: Fast block by external TEA in absence and presence of internal DTX-I; assay type: biochemical, rat; conditions: 460 nM DTX-I; P = 0.1
Summary of the method: (§1)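 Single rat skeletal muscle maxi-KCa channels were taken from plasma membrane vesicles and fused into planar bilayers of 80% POPE/20% POPC. Recordings used symmetrical 50 mM KCl and 10 mM MOPS-KOH, pH 7.4. Internal CaCl2 was 200 μM, raised to 500 μM in some experiments to keep open probability >0.9. Holding was +30 mV at 20–23°C, with Ag/AgCl electrodes and agar-KCl bridges.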

[2] = target: rat muscle maxi-KCa channel, internal pore (Rattus norvegicus, UniProt Q62976); assay: Single-channel block by ball peptide homologue; assay type: biochemical; conditions: for Kd: BP alone, +30 mV, 50 mM KCl, pH 7.4
rat muscle maxi-KCa channel, internal pore, sequence (Q62976 whole entry): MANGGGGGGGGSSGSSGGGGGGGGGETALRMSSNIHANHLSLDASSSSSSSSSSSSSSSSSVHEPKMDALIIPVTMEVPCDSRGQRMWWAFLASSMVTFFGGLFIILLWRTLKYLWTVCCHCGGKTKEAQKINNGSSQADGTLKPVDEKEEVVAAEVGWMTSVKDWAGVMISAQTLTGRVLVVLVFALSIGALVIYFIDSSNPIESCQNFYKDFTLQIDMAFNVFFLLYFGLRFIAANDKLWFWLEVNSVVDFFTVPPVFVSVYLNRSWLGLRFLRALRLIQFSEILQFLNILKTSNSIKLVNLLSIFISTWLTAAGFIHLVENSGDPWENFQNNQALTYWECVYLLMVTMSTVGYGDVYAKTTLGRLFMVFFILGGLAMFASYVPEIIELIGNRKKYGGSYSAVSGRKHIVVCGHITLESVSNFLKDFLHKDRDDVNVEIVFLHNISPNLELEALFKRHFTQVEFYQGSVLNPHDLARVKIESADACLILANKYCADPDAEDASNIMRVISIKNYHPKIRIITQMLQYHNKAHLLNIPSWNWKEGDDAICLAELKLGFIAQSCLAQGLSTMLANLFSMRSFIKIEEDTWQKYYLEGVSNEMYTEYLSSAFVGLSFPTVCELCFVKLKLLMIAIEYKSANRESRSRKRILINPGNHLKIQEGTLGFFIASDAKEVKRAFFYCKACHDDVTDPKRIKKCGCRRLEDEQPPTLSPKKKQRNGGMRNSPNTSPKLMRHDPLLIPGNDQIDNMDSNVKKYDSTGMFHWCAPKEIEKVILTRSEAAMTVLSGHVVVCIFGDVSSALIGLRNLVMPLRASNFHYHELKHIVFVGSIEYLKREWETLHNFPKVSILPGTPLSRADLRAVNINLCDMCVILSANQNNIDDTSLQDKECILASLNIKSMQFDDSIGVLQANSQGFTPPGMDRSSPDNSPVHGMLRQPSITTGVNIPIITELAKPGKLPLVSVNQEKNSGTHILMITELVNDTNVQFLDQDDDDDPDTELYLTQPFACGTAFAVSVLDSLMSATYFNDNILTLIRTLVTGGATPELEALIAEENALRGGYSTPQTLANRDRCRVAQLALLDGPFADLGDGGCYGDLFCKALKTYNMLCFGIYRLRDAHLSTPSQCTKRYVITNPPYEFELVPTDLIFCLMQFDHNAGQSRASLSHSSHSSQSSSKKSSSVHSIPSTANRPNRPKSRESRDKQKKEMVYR
Summary of the method: as §1

[3] = test system: maxi-KCa channels; conditions: cited from earlier work
[4] = target: rat muscle maxi-KCa channel, intracellular sites (Rattus norvegicus, UniProt Q62976); assay: Ligand interaction of BP and DTX-I on single maxi-KCa channels, planar bilayer; assay type: biochemical
rat muscle maxi-KCa channel, intracellular sites, sequence (Q62976 whole entry): as above
Summary of the method: as §1

[5] = test system: cyclic nucleotide–gated channels; conditions: ref Kramer et al., 1994; cited from earlier work
[6] = test system: serine proteinases (chymotrypsin/trypsin family); conditions: BPTI and related Kunitz molecules; ref Dufton, 1985; Capasso et al., 1997; cited from earlier work
[7] = test system: rat muscle maxi-KCa channel (large conductance Ca^2+-activated K^+ channel), intracellular site; assay: Ligand interaction of BPTI and DTX-I on single maxi-KCa channels, planar bilayer; assay type: biochemical
Summary of the method: as §1

[8] = test system: rat muscle maxi-KCa channel (large conductance Ca^2+-activated K^+ channel), intracellular site; assay: Single-channel substate kinetics of one Kunitz inhibitor; assay type: biochemical
Summary of the method: as §1

[9] = test system: maxi-KCa channel (external ChTX site); assay: Slow block by external charybdotoxin in absence and presence of internal DTX-I; assay type: biochemical, rat
[10] = read-out: Kd (studied alone), abstract, one-site binding kinetics, unoccupied channel

In the case of `CC[N+](CC)(CC)CC` [TEA, tetraethylammonium], the “binding interaction of external TEA with internal DTX-I” value [1] is given as “no detectable binding interaction”, the “effect of internal TEA on BP association” value ([2]; data not shown) is given as “decreases the association rate of BP homologue in a competitive fashion” and the “effect of BPTI or DTX-I on blocking affinity of internal blocker” value ([3]; Ba^2+ with BPTI, internal TEA with DTX-I, ref Lucchesi and Moczydlowski, 1991) is given as “not significantly affected”. The “inhibition of ball peptide block by TEA” value ([3]; ref Toro et al., 1992) was “inhibits ball peptide block of the maxi-KCa channel in a strictly competitive fashion”.
In the case of MAAVAVLYVLGKKRQHRKKQ [BP], the Kd ([2]; equilibrium dissociation constant B1 = b−1/b1 (BP from BBP), unoccupied channel, kinetic ratio) is reported as 7.16 nM, the Kd ([2]; equilibrium dissociation constant B1 from PU vs [BP] (Eq. 15), 4.5–6.5 h data pooled from three to seven single channels) is reported as 8.85 nM and the kon ([2]; pH 7.4, read-out: bimolecular association rate constant b1 (BP to U)) is reported as 8.17e+07 M⁻¹ s⁻¹. It also gave a koff ([2]; pH 7.4, read-out: dissociation rate constant b−1 (BP from BBP)) of 0.585 s⁻¹, a Kd [4] of 57 nM and a kon ([4]; pH 7.4, read-out: association rate constant b2 (BP to SDTX)) of 1.85e+06 M⁻¹ s⁻¹. The koff ([4]; read-out: dissociation rate constant b−2 (BP from BBP/DTX)) was 0.105 s⁻¹.
For “Shaker ball peptide: 20-residue NH2 terminus of the Shaker K^+ channel of Drosophila that mediates rapid inactivation (MAAVAVLYVLGKKRQHRKKQ)”, the “block of cyclic nucleotide–gated channels” value [5] is given as “blocks other types of ion channels” and the “block of maxi-KCa channels” value ([3]; ref Foster et al., 1992, Toro et al.) is given as “known to block maxi-KCa channels by a pore-occlusion mechanism”.
In the case of “bovine pancreatic trypsin inhibitor [BPTI]”, the “inhibition of chymotrypsin/trypsin family serine proteinases” value [6] is listed as “potent inhibitors”, the “relief of the DTX substate” value ([7]; 8 μM BPTI, 460 nM DTX-I) is listed as about 30% and the “slope of τBURST vs [BPTI]” value ([7]; BPTI titration at 460 nM DTX-I, measured) is listed as 3.25 s/µM. For the same compound, the “KApp for relief of normalized DTX-substate probability, best fit to Eq. 10” value ([7]; BPTI titration, 460 nM DTX-I) was 17.8 µM and 17.8 ± 1.7 µM, the “decrease of BPTI affinity when DTX-I is bound (K2/K1)” value ([7]; DTX-occupied vs unoccupied channel) was 11.7 fold and 11.7 ± 2.1 fold and ~11 fold and the “increase in mean τS-DTX” value ([7]; over 0–8 μM BPTI at 460 nM DTX-I) was 47%. The Kd ([7]; read-out: Kd of BPTI when DTX-I is bound, abstract, DTX-occupied channel) was 17500 nM, the “probability of the channel residing in the fully open conductance state” value ([8]; 8 μM internal BPTI (1.0 at 0 μM), +30 mV) was about 0.15 and the “mean lifetime of BPTI-induced substate (τS)” value ([8]; BPTI alone, internal, 1-8 μM, +30 mV, symmetrical 50 mM KCl, 10 mM MOPS-KOH pH 7.4, 200 μM internal Ca2+, 20–23°C, mean of four τS means, single-exponential) was ~0.41 s and 0.411 ± 0.022 s. For the same compound, the “apparent association rate constant 4k1” value ([8]; BPTI alone, internal, fit of τU to Eq. 2, +30 mV, 50 mM KCl, pH 7.4) was 1.63 ± 0.07 × 10^6 s^−1M^−1, the “dissociation rate constant k−1” value ([8]; BPTI alone, internal, from τS (Eq. 1), ±SEM, +30 mV, 50 mM KCl, pH 7.4) was 2.43 ± 0.13 s⁻¹ and the “equilibrium dissociation constant K1 (kinetic ratio k−1/4k1)” value ([8]; BPTI, unoccupied channel, +30 mV, 50 mM KCl, pH 7.4) was 1.49 ± 0.10 µM and 1.49 µM. For the same compound, the Hill coefficient n ([8]; fit of PU vs [BPTI]) was 1.0, the substate current level ([8]; ligand alone, internal, +30 mV) was ~27 % of unitary current and the Kd [8, 10] was 1490 nM. For the same compound, the “binding kinetics when studied alone” value ([8]; words) was “one-site binding kinetics”.
In the case of charybdotoxin [ChTX], the “binding interaction of external ChTX with internal DTX-I” value ([9]; 460 nM internal DTX-I) is reported as “no detectable binding interaction”, the “koff of ChTX, presence of DTX-I” value ([9]; 460 nM internal DTX-I, +30 mV) is reported as 0.0350 ± 0.0003 s⁻¹ and the “kon of ChTX, presence of DTX-I” value ([9]; 460 nM internal DTX-I, +30 mV) is reported as 2.89 ± 0.51 × 10^7 s^−1M^−1. For the same compound, the “koff of ChTX, absence of DTX-I” value ([9]; external ChTX (10 nM), +30 mV) was 0.0369 ± 0.0004 s⁻¹, the “kon of ChTX, absence of DTX-I” value ([9]; external ChTX (10 nM), +30 mV) was 2.77 ± 0.42 × 10^7 s^−1M^−1 and the Kd ([9]; read-out: Kd of ChTX (koff/kon), absence of DTX-I, external ChTX (10 nM), +30 mV) was 1.33 ± 0.2 nM.
“dendrotoxin I (QPLRKLCILHRNPGRCYQKIPAFYYNQKKKQCEGFTWSGCGGNSNRFKTIEECRRTCIRK; ends and bridges not checked; cysteine pairing not given here; UniProt P00979 1-60, looked up) [DTX-I]” gave a Kd ([4]; read-out: equilibrium dissociation constant J3 (DTX-I from BBP/DTX), DTX-I binding to BP-blocked state, from τBP, Eq. 19, +30 mV, 50 mM KCl, pH 7.4) of 139 nM, a Kd ([7]; read-out: equilibrium dissociation constant J2, DTX-I binding to BPTI-occupied channel, from slope of τBURST vs [BPTI], Eq. 7, 460 nM DTX-I, +30 mV, 50 mM KCl, pH 7.4) of 178 nM and a Kd [8, 10] of 16.5 nM. It also gave a Kd ([8]; read-out: equilibrium dissociation constant J1 = j−1/4j1 (DTX-I from SDTX), DTX-I, unoccupied channel, +30 mV, 50 mM KCl, pH 7.4) of 16.5 nM.
